Data set [1] is described as follows: Inhibition of Escherichia coli LpxC using DP-3-0-(R-3-hydroxymyristoy1)-N-acetylglucosamine as substrate incubated for 120 mins by fluorescamine assay.
The test system of the next data set is Escherichia coli. The data set can be described thus: Antibacterial activity against Escherichia coli ATCC 25922 by CLSI based broth microdilution method. It is filed as functional. The method, boiled down: (§1)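 Broth microdilution MIC per CLSI method; E. coli ATCC 25922 and K. pneumoniae ATCC 13883.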
The test system of data set [2] is Klebsiella pneumoniae. The data set can be described thus: Antibacterial activity against Klebsiella pneumonia ATCC 13883 by CLSI based broth microdilution method. It counts as functional. The method, boiled down: as §1
A short description of data set [3]: Protein binding in human serum at 1 ug/ml incubated for 4 hrs by LC-MS/MS analysis. It is filed as ADME, cell-free. The note with it: at 1 µg/mL, read-out: PB (converted). A digest of the protocol:
(§2)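 Equilibrium dialysis at 1 µg/mL final in pooled male ICR mouse serum or human volunteer serum (no anticoagulant). Dialyzed against 50 mM sodium phosphate buffer at 37 °C for 4 h (5% CO2, MWCO 12000–14000). Compound on each side measured by LC-MS/MS; binding % = (Cs−Cb)/Cs×100.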

Data set [4] can be described thus: Protein binding in ICR mouse serum at 1 ug/ml incubated for 4 hrs by LC-MS/MS analysis. It counts as ADME, cell-free. To be noted: at 1 µg/mL, read-out: PB (converted). The method, boiled down:
as §2

Data set [5] relates to Klebsiella pneumoniae. The data set can be described thus: In vivo antibacterial activity against Klebsiella pneumonia ATCC BAA-2343 infected in ICR mouse assessed as reduction in bacterial burden in lung at 50 mg/kg, sc administered after 2 hrs of infection and measured after 26 hrs of infection. It is filed as functional. To be noted: time 24 hrs. The method, boiled down:
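Female ICR mice (5 weeks) made neutropenic with cyclophosphamide ip, 150 and 100 mg/kg at days −4 and −1. Intranasal inoculation with 1.5–1.9 × 10^6 CFU. Compound in 10w/v% HP-β-CD given sc 2 h post-infection (n = 5). Lung viable counts at 2 h (control) and 26 h; mean log change versus start of therapy.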

Data set [6] is described as follows: Toxicity in iv dosed ICR mouse assessed as maximum tolerated dose. To be noted: in vivo. It is filed as organism-based. A digest of the protocol: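 Exploratory MTD study in male ICR mice (n = 2): a single intravenous tail-vein injection at dose levels of up to 200 mg/kg.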
A short description of data set [7]: Cardiotoxicity in iv dosed Hartley guinea pig assessed as increase in QT prolongation measured after 30 mins. The note with it: in vivo, 0.5 h. It counts as toxicity, organism-based, Cavia porcellus. The method, boiled down: (§3)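 Guinea pigs (6–7 weeks) anesthetized with pentobarbital 60 mg/kg ip, then infused iv at 8 mg/kg/h; ventilated at 15 mL/kg, 60/min. Vehicle (11w/v% SBE-β-CD, pH4) or compound infused via jugular vein for 30 min. Carotid arterial pressure and ECG recorded; QT corrected by Bazett. Heart rate, QTc, SBP and DBP expressed as change from baseline.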

The nature of data set [8]: Cardiotoxicity in iv dosed Hartley guinea pig assessed as decrease in heart rate measured after 30 mins. The note with it: in vivo, 0.5 h. It counts as toxicity, organism-based, Cavia porcellus. A digest of the protocol: as §3
A short description of data set [9]: Cardiotoxicity in Hartley guinea pig assessed as decrease in blood pressure at 150 mg/kg, iv measured after 30 mins. It is filed as toxicity, organism-based, Cavia porcellus. To be noted: in vivo, 0.5 h. A digest of the protocol:
as §3

In data set [10] the target is Voltage-gated inwardly rectifying potassium channel KCNH2 (Homo sapiens, UniProt Q12809). The data set can be described thus: Inhibition of human ERG expressed in CHO cells by whole cell Q-patch clamp assay. It is filed as cell-based.
The nature of data set [11]: Genotoxicity in mouse lymphoma cell. It counts as toxicity. The note with it: lymphoma cell line.
Data set [12] in a line: Toxicity in iv dosed cynomolgus monkey assessed as maximum tolerated dose administered for 14 days. It counts as organism-based, Macaca fascicularis. To be noted: in vivo, time 14 day. The method, boiled down:
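Three-year-old female cynomolgus monkeys were dosed intravenously for 14 days as a 30-min infusion via the saphenous vein. MTD was assessed under repeated dosing.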

Data set [13] is described as follows: Toxicity in iv dosed Sprague-Dawley rat assessed as maximum tolerated dose administered for 4 days. The note with it: in vivo, time 4 day. It counts as organism-based. A digest of the protocol:
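Six-week-old male and female Sprague Dawley rats received intravenous bolus doses via the tail vein for 4 days. MTD was assessed under repeated dosing.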

Data set [14] in a line: Plasma concentration in Hartley guinea pig at 150 mg/kg, iv measured after 30 mins by LC-MS/MS analysis. It is filed as ADME, organism-based, Cavia porcellus. A digest of the protocol: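 Anesthetized guinea pigs received a 30-min iv infusion. Blood was taken at the end of infusion and centrifuged, and plasma concentration (C30min) was measured by LC-MS/MS.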
A short description of data set [15]: Free plasma concentration in Hartley guinea pig serum assessed as fraction unbound at 150 mg/kg, iv measured after 30 mins by LC-MS/MS analysis. It counts as ADME, organism-based, Cavia porcellus. To be noted: in vivo, 0.5 h. The method, boiled down:
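Unbound plasma concentration at end of 30-min iv infusion in anesthetized guinea pigs: LC-MS/MS plasma C30min multiplied by fraction unbound, with plasma fu assumed equal to serum fu (equilibrium dialysis, 500 µg/mL in guinea pig serum).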

≈ marks a conversion by molar mass, not a printed value.

Voltage-gated inwardly rectifying potassium channel KCNH2, sequence (Q12809 whole entry): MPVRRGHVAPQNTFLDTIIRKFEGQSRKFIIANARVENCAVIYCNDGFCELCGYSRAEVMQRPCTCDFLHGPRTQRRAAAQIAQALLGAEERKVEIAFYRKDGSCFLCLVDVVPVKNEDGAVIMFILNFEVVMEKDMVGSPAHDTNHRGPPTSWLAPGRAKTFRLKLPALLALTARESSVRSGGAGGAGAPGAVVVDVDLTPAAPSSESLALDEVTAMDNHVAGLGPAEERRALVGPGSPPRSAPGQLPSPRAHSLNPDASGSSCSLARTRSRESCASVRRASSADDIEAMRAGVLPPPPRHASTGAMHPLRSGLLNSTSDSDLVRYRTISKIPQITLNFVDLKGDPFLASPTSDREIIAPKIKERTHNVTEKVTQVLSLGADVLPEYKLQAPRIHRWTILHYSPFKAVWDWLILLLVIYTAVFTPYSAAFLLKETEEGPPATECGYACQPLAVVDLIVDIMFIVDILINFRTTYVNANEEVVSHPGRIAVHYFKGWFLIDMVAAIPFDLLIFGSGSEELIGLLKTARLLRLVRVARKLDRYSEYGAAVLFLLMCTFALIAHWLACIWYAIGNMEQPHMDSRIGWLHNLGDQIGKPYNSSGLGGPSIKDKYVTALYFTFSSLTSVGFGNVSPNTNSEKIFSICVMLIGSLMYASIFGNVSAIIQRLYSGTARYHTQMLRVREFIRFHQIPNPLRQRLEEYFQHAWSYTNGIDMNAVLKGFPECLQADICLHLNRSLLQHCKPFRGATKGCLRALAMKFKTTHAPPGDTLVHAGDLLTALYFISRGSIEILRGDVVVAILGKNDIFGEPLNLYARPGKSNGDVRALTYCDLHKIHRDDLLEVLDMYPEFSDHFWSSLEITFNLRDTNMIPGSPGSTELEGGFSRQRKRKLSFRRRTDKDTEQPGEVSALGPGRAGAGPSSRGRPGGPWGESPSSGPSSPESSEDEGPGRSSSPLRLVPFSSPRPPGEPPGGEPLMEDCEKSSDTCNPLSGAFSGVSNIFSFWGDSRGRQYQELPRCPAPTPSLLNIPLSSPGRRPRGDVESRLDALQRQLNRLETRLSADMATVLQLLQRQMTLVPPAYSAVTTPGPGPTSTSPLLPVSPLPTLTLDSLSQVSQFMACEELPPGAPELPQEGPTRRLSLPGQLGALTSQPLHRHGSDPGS

Turning to `C[C@H](O)c1nccn1Cc1cc(-c2ccc(C#C[C@@H]3[C@H]4CN(CCCC(=O)O)C[C@@H]34)cc2)on1`, the IC50 in data set [1] was 0.101 µM; in [10], > 1000 µM. The minimal inhibitory concentration (MIC) in the data set on Escherichia coli amounted to 2 µg/mL (≈ 4.34 µM); in the data set with Klebsiella pneumoniae [2], 4 µg/mL (≈ 8.69 µM). The results for the fraction unbound at 4 h, 1 ug/ml in [3] and in [4] were 0.223 and 0.241, respectively. The Activity in the data set on Klebsiella pneumoniae [5] is recorded as -1.63 log10CFU; in data set [7], “Non-Toxic”; in [8], “Non-Toxic”; in [9], “Non-Toxic”; in [11], “Non-Toxic”. Moreover, the MTD in data set [6] was ≥ 200 mg/kg. For the same molecule, the maximal tolerated dose (MTD) at 336 h in data set [12] was > 400 mg/kg. The maximum tolerated dose (MTD) at 96 h in [13] turned out to be 400 mg/kg. In addition, the concentration at 0.5 h in data set [14] worked out at 378 µg/mL. The “Cp(f)” value in data set [15] was found to be 87.3 µg/mL.

For the origin of these results see ChEMBL document CHEMBL4680332, “Lead optimization of 2-hydroxymethyl imidazoles as non-hydroxamate LpxC inhibitors: Discovery of TP0586532” (Bioorg Med Chem, 2021).
